Data as given in ChEMBL document CHEMBL3102735, “Enhancing the pharmacodynamic profile of a class of selective COX-2 inhibiting nitric oxide donors” (Bioorg Med Chem, 2014).
In brackets after ≈: the same amount, converted by molar mass.

How the values were obtained:
[1] = Stability of the compound in phosphate buffer saline assessed as compound remaining at pH 7.4 after 60 mins by LC-MS/MS analysis; assay type: physicochemical; details: read-out: Stability
Method in brief: (§1)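 1 mM DMSO stock added to 0.01 M PBS (pH 7.4) or 0.05 M simulated gastric fluid without pepsin (pH 1.5 with HCl); incubated in hybridisation oven; aliquots at 0, 30, 60, 120 min quenched with ice-cold acetonitrile containing internal standard; parent remaining (%) measured.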

[2] = Solubility of the compound in simulated gastric fluid at pH 1.5 after 90 mins by HPLC analysis; assay type: ADME
Method in brief: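 DMSO stock (20 mM) diluted 2 µL into 198 µL PBS 0.01 M pH 7.4 or pepsin-free SGF 0.05 M pH 1.5, duplicate wells, shaken 90 min at 300 rpm. Filtrates analysed by HPLC with photodiode-array detection against seven-point standards (1–200 µM).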

[3] = target: T1, Prostaglandin G/H synthase 2 (Mus musculus) (UniProt Q05769); assay: Inhibition of LPS-induced COX-2 in mouse J774 cells using arachidonic acid as substrate assessed as inhibition of prostaglandin E2 production at 10 uM preincubated for 15 mins followed by substrate addition measured after 30 mins by RIA; assay type: cell-based
T1 sequence (whole entry): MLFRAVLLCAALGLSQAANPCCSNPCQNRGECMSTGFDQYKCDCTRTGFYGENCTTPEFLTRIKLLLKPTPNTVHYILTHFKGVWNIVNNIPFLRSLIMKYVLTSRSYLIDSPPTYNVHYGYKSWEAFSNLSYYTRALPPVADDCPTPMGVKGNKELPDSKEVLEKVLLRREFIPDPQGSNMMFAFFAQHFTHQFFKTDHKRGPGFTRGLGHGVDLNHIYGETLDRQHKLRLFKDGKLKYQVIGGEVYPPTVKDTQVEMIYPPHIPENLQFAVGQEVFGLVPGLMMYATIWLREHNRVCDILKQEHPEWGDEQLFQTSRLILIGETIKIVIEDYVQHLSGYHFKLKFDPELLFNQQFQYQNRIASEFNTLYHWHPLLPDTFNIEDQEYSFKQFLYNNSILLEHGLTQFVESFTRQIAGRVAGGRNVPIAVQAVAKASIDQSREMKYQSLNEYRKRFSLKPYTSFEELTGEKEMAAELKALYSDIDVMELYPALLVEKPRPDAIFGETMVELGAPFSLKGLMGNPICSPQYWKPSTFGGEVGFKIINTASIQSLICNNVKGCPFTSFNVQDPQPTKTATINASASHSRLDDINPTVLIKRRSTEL

Mus musculus [4] = assay: Antihyperalgesic activity in Swiss albino mouse assessed as reduction in carrageenan-induced inflammation at 20 mg/kg, po after 120 mins relative to control; assay type: functional; parameters: scale not given: the % may be the effect or the level left
[5] = Stability of the compound in simulated gastric fluid assessed as compound remaining at pH 1.5 after 30 mins by LC-MS/MS analysis; assay type: physicochemical; details: read-out: Stability; method in brief: as §1
Mus musculus [6] = assay: Analgesic activity in Swiss albino mouse assessed as reduction of acetic acid-induced writhing at 40 mg/kg, po measured every 10 mins after 5 mins of administration relative to control; assay type: functional; parameters: scale not given: the % may be the effect or the level left
Method in brief: (§2)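 Male Swiss albino mice (23–25 g), compound given orally in CMC vehicle; writhing induced by 0.6% acetic acid (10 mL/kg) ip. Stretching movements counted for 10 min, starting 5 min after administration; percent reduction versus CMC-treated animals.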

Mus musculus [7] = assay: Antihyperalgesic activity in Swiss albino mouse assessed as reduction in carrageenan-induced inflammation at 40 mg/kg, po after 90 mins relative to control; assay type: functional; parameters: scale not given: the % may be the effect or the level left
Plasma = assay: Metabolic stability in Wistar rat plasma at 10 mg/kg, iv up to 6 hrs by LC-MS/MS analysis; assay type: ADME, organism-based; parameters: dose 10 mg/kg, route intravenous; details: in vivo
Liver [8] = assay: Induction of nitric oxide production in Wistar rat liver homogenate assessed as nitrite level at 1 mM after 1 to 150 mins; assay type: functional, tissue-based
Mus musculus [9] = assay: Analgesic activity in Swiss albino mouse assessed as reduction of acetic acid-induced writhing at 20 mg/kg, po measured every 10 mins after 5 mins of administration relative to control; assay type: functional; parameters: scale not given: the % may be the effect or the level left; method in brief: as §2
[10] = Stability of the compound in simulated gastric fluid assessed as compound remaining at pH 1.5 after 60 mins by LC-MS/MS analysis; assay type: physicochemical; details: read-out: Stability; method in brief: as §1
Liver [11] = assay: Induction of nitric oxide production in Wistar rat liver homogenate assessed as nitrate level at 1 mM; assay type: functional, tissue-based; details: TDE = time-dependent effect
Liver [12] = assay: Induction of nitric oxide production in Wistar rat liver homogenate assessed as nitrite level at 1 mM; assay type: functional, tissue-based; details: TDE = time-dependent effect

`Cc1c(CC(=O)NCCO[N+](=O)[O-])cc(-c2ccc(S(C)(=O)=O)cc2)n1-c1ccc(F)cc1` showed a remaining at 1 h [1] of 100%, a solubility at 1.5 h [2] of 147 µM (≈ 69.9 µg/mL) and an inhibition [3] of 100%. The Activity (Mus musculus [4]) was 0%, the remaining at 0.5 h [5] was 100% and the Activity (Mus musculus [6]) was 75%. The Activity (Mus musculus [7]) was 29%, the Stability (Plasma) was “Stable” and the Activity (Liver [8]) was 27 µM. For the same compound, the Activity (Mus musculus [9]) was 77%, the remaining at 1 h [10] was 100% and the Activity (Liver [11]) was “tde”. For the same compound, the Activity (Liver [12]) was “tde”.
